Active and inactive are the calls of the source.
Key:
[1] = Toxicity in ip dosed NMRI mouse; format: organism-based; settings: in vivo
Outline: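 Male NMRI mice (20–24 g) given ip drug in saline (10 mL/kg), groups of 4. Behavioural and neurological changes scored against controls by a standardized observation technique at 30 min, 3 h and 24 h post-dose. Approximate LD50 derived from deaths counted at 24 h.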

[2] = tested on: Mus musculus; test: Inhibition of scopolamine-induced immediate working memory deficit in NMRI mouse at 0.3 to 3 mg/kg, ip by Y-maze test; format: functional, organism-based
Outline: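 Spontaneous alternation in male NMRI mice. Compound given ip in saline at 0.3, 1 and 3 mg/kg, 30 min before testing, alone or with scopolamine 1 mg/kg; four groups per dose (saline/saline, saline/scopolamine, compound/saline, compound/scopolamine). Alternation % = actual alternations / (total arm entries − 2) × 100.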

[3] = tested on: Mus musculus; test: Antinociceptive activity against acetic acid-induced writhing in NMRI mouse assessed as number of stretches at 0.1 mg/kg, ip by writhing test; format: functional; settings: route intraperitoneal
Outline: (§1)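 Groups of 8 male NMRI mice (20–24 g). Compound or reference given ip in saline (10 mL/kg) 15 min before ip 0.6% aqueous acetic acid (10 mL/kg). Stretches (back arching, pelvic rotation, hind-limb extension) counted over 10 min, beginning 10 min after acid. ANOVA + Fisher PLSD versus control.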

[4] = tested on: Mus musculus; test: Antinociceptive activity against acetic acid-induced writhing in NMRI mouse assessed as number of stretches at 1 mg/kg, ip by writhing test; format: functional; settings: route intraperitoneal; outline: as §1
[5] = tested on: Mus musculus; test: Analgesic activity in NMRI mouse assessed as reaction time taken to lick fore paw at 0.01 to 1 mg/kg, ip by hot plate test; format: functional, organism-based
Outline: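 Male NMRI mice (20–24 g), 10 per group, each pre-screened twice on a 55 °C plate (response required within 4–12 s). Compound given ip in saline (10 mL/kg) at 0.01, 0.1 and 1 mg/kg. Time to forepaw licking recorded 15 and 30 min post-injection; 30 s cutoff. ANOVA + Fisher PLSD.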

[6] = target: T1, 5-hydroxytryptamine receptor 3A (Homo sapiens, UniProt P46098); test: Antagonist activity at 5HT3 receptor in hybrid NG108-15 cells assessed as inhibition of 5HT-induced current by electrophysiology; format: functional, cell-based
T1 sequence (P46098 whole entry): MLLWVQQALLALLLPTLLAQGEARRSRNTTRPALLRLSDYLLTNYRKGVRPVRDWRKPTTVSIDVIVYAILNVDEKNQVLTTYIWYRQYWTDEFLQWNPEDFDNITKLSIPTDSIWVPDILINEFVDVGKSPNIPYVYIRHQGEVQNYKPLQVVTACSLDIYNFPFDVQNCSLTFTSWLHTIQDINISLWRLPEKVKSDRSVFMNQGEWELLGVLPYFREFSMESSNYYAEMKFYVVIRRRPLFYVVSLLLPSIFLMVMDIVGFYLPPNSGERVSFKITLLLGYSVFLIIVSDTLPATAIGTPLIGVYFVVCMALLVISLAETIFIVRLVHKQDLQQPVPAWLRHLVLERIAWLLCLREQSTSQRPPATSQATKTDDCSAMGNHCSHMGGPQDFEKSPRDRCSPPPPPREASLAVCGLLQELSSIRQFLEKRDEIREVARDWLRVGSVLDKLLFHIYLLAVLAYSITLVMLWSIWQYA
Outline: (§2)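 NG108-15 cells grown in DMEM-HG with 5% FBS and HAT, then differentiated on polylysine glass with 2% DMSO for 48 h followed by ≥24 h with 1 mM dibutyryl-cAMP. Whole-cell recording at −60 mV in HEPES saline, pH 7.3, with a CsCl/CsMeSO3 pipette solution. 5-HT 50 µM applied by gravity every 2.5 min.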

[7] = target: 5-hydroxytryptamine receptor 3A (Homo sapiens) (UniProt P46098); test: Antagonist activity at 5HT3 receptor in hybrid NG108-15 cells assessed as inhibition of 5HT-induced current treated 1 min prior to agonist treatment by electrophysiology; format: functional, cell-based; outline: as §2
[8] = target: T2, 5-hydroxytryptamine receptor 1A (Homo sapiens, UniProt P08908); test: Displacement of [3H]8OH-DPAT from human recombinant 5HT1A receptor
T2 sequence (P08908 whole entry): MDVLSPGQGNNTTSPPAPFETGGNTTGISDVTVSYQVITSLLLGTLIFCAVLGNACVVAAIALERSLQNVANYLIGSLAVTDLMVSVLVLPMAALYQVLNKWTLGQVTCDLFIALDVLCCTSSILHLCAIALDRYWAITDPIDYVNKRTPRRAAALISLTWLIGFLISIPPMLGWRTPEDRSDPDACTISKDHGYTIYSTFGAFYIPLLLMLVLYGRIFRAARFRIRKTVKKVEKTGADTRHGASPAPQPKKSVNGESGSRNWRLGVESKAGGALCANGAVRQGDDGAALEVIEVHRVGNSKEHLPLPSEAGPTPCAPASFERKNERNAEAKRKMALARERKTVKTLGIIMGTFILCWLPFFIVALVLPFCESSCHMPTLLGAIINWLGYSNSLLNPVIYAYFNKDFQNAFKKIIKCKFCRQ

[9] = target: 5-hydroxytryptamine receptor 2B (Homo sapiens, UniProt P41595); test: Displacement of [3H]mesulergine from human recombinant 5HT2B receptor
[10] = target: T3, 5-hydroxytryptamine receptor 2C (Homo sapiens, UniProt P28335); test: Displacement of [3H]mesulergine from human recombinant 5HT2C receptor
T3 sequence (P28335 whole entry): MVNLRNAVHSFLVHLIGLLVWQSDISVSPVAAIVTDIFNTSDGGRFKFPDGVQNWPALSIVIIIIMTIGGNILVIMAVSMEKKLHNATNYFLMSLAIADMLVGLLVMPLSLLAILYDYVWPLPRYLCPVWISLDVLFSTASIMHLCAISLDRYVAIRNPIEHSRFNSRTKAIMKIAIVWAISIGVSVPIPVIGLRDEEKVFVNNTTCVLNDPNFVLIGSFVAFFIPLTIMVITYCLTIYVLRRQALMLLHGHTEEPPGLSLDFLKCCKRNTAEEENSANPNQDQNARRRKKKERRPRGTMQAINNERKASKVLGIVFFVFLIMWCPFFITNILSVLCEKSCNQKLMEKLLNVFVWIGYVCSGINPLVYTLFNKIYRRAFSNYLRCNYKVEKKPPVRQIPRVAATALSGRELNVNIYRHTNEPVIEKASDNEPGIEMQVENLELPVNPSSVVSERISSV

[11] = target: 5-hydroxytryptamine receptor 5A (Homo sapiens, UniProt P47898); test: Displacement of [3H]LSD form human recombinant 5HT5A receptor
[12] = target: Alpha-1B adrenergic receptor (Homo sapiens, UniProt P35368); test: Displacement of [3H]prazosin form human recombinant Alpha-1B adrenergic receptor
[13] = target: Alpha-2A adrenergic receptor (Homo sapiens, UniProt P08913); test: Displacement of [3H]RX821002 form human recombinant alpha2A adrenergic receptor
[14] = target: Alpha-2B adrenergic receptor (Homo sapiens, UniProt P18089); test: Displacement of [3H]RX821002 form human recombinant alpha2B adrenergic receptor
Alpha-2B adrenergic receptor, sequence (P18089 whole entry): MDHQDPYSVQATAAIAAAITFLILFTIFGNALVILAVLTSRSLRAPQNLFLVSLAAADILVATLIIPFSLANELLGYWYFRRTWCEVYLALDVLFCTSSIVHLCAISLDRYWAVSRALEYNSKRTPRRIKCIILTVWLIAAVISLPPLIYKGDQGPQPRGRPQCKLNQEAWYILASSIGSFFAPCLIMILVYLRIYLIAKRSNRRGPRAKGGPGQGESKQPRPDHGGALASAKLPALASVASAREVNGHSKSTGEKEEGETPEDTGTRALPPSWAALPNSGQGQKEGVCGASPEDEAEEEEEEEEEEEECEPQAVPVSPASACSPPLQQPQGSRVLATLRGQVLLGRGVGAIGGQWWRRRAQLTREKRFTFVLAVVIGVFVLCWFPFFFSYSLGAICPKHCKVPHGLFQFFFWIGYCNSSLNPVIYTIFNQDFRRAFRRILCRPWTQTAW

5-hydroxytryptamine receptor 5A, sequence (P47898 whole entry): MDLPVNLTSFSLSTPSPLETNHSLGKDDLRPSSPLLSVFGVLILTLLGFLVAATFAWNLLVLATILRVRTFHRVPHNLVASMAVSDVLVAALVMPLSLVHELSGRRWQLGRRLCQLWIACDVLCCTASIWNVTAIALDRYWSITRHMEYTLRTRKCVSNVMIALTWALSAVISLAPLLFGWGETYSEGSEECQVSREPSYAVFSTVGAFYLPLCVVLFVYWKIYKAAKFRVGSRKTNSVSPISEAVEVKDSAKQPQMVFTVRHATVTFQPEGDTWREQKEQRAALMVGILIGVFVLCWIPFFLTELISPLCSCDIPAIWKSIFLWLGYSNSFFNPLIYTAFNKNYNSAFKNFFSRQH
Alpha-2A adrenergic receptor, sequence (P08913 whole entry): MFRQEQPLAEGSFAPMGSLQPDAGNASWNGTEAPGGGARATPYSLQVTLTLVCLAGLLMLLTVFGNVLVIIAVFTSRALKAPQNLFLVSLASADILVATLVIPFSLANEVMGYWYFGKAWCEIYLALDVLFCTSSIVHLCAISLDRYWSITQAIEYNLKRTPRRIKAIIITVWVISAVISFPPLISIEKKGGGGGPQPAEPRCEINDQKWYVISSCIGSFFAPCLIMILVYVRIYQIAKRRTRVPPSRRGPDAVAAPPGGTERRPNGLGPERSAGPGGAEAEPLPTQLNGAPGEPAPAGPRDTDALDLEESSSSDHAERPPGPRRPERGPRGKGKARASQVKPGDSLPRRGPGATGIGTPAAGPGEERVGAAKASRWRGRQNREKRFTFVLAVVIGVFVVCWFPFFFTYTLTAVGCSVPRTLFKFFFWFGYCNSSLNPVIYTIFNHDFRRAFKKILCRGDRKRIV
5-hydroxytryptamine receptor 2B, sequence (P41595 whole entry): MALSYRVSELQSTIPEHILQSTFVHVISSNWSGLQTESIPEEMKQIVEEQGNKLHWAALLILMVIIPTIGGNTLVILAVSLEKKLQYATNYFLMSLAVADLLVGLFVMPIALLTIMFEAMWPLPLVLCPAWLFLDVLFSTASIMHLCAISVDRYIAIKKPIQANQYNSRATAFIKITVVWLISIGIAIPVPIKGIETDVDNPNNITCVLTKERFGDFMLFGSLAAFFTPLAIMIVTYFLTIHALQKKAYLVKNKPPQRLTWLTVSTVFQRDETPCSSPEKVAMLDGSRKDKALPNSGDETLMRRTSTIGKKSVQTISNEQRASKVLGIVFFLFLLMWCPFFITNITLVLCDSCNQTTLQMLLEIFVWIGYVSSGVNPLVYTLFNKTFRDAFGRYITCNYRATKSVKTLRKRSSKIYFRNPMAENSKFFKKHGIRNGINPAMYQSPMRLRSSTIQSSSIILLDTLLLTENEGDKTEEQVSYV
Alpha-1B adrenergic receptor, sequence (P35368 whole entry): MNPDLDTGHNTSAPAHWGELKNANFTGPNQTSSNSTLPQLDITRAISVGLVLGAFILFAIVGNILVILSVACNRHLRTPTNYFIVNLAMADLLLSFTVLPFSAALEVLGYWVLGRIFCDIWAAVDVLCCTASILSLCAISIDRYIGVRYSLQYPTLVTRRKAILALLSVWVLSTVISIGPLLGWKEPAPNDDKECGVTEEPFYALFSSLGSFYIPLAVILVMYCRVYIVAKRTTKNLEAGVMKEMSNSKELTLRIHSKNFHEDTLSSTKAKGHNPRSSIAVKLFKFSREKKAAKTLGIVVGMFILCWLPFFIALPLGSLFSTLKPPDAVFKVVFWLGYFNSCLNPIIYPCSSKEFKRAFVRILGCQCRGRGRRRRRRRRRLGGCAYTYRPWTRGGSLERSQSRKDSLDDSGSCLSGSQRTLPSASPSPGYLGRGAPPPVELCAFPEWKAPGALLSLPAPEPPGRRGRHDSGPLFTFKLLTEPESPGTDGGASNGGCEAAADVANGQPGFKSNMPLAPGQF

CCCN1CCC(COc2nc3scc(C)c3n3cccc23)CC1
LD50 [1]: 200 mg/kg | Activity [2]: inactive | Activity [3]: 12.5 | Activity [4]: 7.6 | Activity [5]: inactive | IC50 [6]: 385 nM | Activity [7]: inactive | IC50 [8]: 5010 nM | IC50 [9]: 282 nM | IC50 [10]: 72.4 nM | IC50 [11]: > 10000 nM | IC50 [12]: 145 nM | IC50 [13]: 891 nM | IC50 [14]: 955 nM
